What was measured:
[1] = Antiproliferative activity against human U87 cells after 72 hrs; assay type: functional, cell-based, U-87MG ATCC; conditions: U-87 MG
Outline: (§1)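 Cells exposed to compound for 72 h; IC50 taken as the concentration giving 50% inhibition of cell proliferation.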

MCF7 = test: Antiproliferative activity against human MCF7 cells after 72 hrs; assay type: functional, cell-based; conditions: MCF7, 72 h; outline: as §1
K562 = test: Antiproliferative activity against human K562 cells after 72 hrs; assay type: functional, cell-based; conditions: K562, 72 h; outline: as §1
HCT-116 = test: Antiproliferative activity against human HCT116 cells after 72 hrs; assay type: functional, cell-based; conditions: HCT-116, 72 h; outline: as §1
[2] = Inhibition of sheep brain tubulin assembly by UV-spectrophotometry; parameters: species or system Ovis aries
Outline: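 Microtubule assembly run at 3 mg/mL tubulin; IC50 defined as the concentration inhibiting the rate of assembly by 50%.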

SMILES	IC50 (MCF7) [nM]	IC50 (K562) [nM]	IC50 (HCT-116) [nM]	IC50 [2] [nM]	IC50 [1] [nM]
CCC1=C[C@@H]2CN(C1)C[C@H](CN1CCC[C@H]1C(=O)N[C@H](C(=O)OC)[C@@H](C)CC)Cc1c([nH]c3ccccc13)[C@@](C(=O)OC)(c1cc3c(cc1OC)N(C)[C@H]1[C@@](O)(C(=O)OC)[C@H](OC(C)=O)[C@]4(CC)C=CCN5CC[C@]31[C@@H]54)C2	800	250	1000	2700	400
C=C(C)[C@@H]1NC(=O)[C@@H](NC)[C@@H](O)c2cc(Cl)c(O)c(c2)O[C@](C)(CC)[C@@H](C(=O)N2CC=C[C@H]2C(=O)N/C(C(=O)N/C(=C/C(=O)O)C(=O)O)=C(\C)CC)NC1=O [PHOMOPSIN A]	–	–	–	560	–
CC[C@]1(O)C[C@@H]2CN(CCc3c([nH]c4ccccc34)[C@@](C(=O)OC)(c3cc4c(cc3OC)N(C)[C@H]3[C@@](O)(C(=O)OC)[C@H](OC(C)=O)[C@]5(CC)C=CCN6CC[C@]43[C@@H]65)C2)C1 [VINBLASTINE]	0.7	2.7	–	2100	1

Further lines, with some results ahead:

IC50 (MCF7) [nM]	IC50 (K562) [nM]	IC50 (HCT-116) [nM]	IC50 [2] [nM]	SMILES	IC50 [1] [nM]
230	120	700	1000	CCC1=C[C@@H]2CN(C1)C[C@H](CN1CCC[C@H]1C(=O)OC)Cc1c([nH]c3ccccc13)[C@@](C(=O)OC)(c1cc3c(cc1OC)N(C)[C@H]1[C@@](O)(C(=O)OC)[C@H](OC(C)=O)[C@]4(CC)C=CCN5CC[C@]31[C@@H]54)C2	25
–	–	–	400	CC[C@H](C)[C@H](NC(=O)[C@@H]1CCCN1C(=O)[C@H]1NC(=O)[C@H](C(C)C)NC(=O)[C@@H](NC)[C@@H](O)c2cc(Cl)c(O)c(c2)O[C@]1(C)CC)C(=O)NC(CC(=O)O)C(=O)O (mixture of isomers)	–
4	3.5	–	600	CCC1=C[C@@H]2CN(C1)Cc1c([nH]c3ccccc13)[C@@](C(=O)OC)(c1cc3c(cc1OC)N(C)[C@H]1[C@@](O)(C(=O)OC)[C@H](OC(C)=O)[C@]4(CC)C=CCN5CC[C@]31[C@@H]54)C2 [VINORELBINE]	2

From ChEMBL document CHEMBL3286386, “One-pot synthesis of vinca alkaloids-phomopsin hybrids” (J Med Chem, 2014)
